Test results published in ChEMBL document CHEMBL4038305, “Benzoxaborole Antimalarial Agents. Part 5. Lead Optimization of Novel Amide Pyrazinyloxy Benzoxaboroles and Identification of a Preclinical Candidate” (J Med Chem, 2017).
pIC50: −log10 of the molar value.

Tests used:
[1] = tested on: Plasmodium falciparum; assay: Antimalarial activity against chloroquine-sensitive Plasmodium falciparum 3D7 infected in human erythrocytes assessed as reduction in [3H]-hypoxanthine incorporation preincubated for 24 hrs followed by [3H]-hypoxanthine addition measured after 24 hrs by scintillation counting method; assay type: functional, cell-based
In short: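 P. falciparum 3D7 cultures were exposed to the compound for 48 h, with atovaquone as the reference control. IC50 was taken from three replicates.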

[2] = Terminal half life in CD1 mouse at 5 mg/kg, po via gavage by HPLC/MS analysis; assay type: ADME, organism-based; conditions: in vivo, read-out: beta t1/2 (converted)
In short: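 Female CD-1 mice, male SD rats or beagle dogs given 5 mg/kg by iv injection or oral gavage. Formulation was PEG300/propylene glycol/water 55/25/20, pH 6. Blood samples analysed by HPLC–MS/MS; parameters include AUC0-inf extrapolated to infinity and terminal half-life.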

[3] = AUC (0 to infinity) in CD1 mouse at 5 mg/kg, iv by HPLC/MS analysis; assay type: ADME, organism-based; parameters: dose 5 mg/kg, time infinity, route intravenous; conditions: in vivo
[4] = tested on: Plasmodium berghei; assay: Antimalarial activity against Plasmodium berghei infected in Swiss Webster mouse assessed as mouse survival rate at 100 mg/kg administered once daily via oral gavage for 4 consecutive days beginning 1 hr after infection measured on day 4 post infection relative to control; assay type: functional
In short: (§1)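 Mice given an intraperitoneal injection of P. berghei-infected erythrocytes taken from a previously infected animal. Oral dosing once daily for 4 consecutive days, starting 1 h after infection. Vehicle: polyethylene glycol 300/propylene glycol/water (weight ratio 55/25/20). Percent survival recorded daily from day 4 to day 20. Chloroquine 30 mg/kg and vehicle-only groups served as controls.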

[5] = tested on: Plasmodium berghei; assay: Antimalarial activity against Plasmodium berghei infected in Swiss Webster mouse assessed as mouse survival rate at 3.7 mg/kg administered once daily via oral gavage for 4 consecutive days beginning 1 hr after infection measured on day 4 post infection relative to control; assay type: functional
In short: (§2)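 P. berghei-infected erythrocytes taken from a previously infected mouse were injected intraperitoneally. Oral dosing, once daily for 4 consecutive days, began 1 h after infection, in polyethylene glycol 300/propylene glycol/water (55/25/20 by weight). Chloroquine at 30 mg/kg was the positive control, with a vehicle-only group. Percent survival was recorded daily from day 4 to day 20.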

[6] = tested on: Plasmodium berghei; assay: Antimalarial activity against Plasmodium berghei infected in Swiss Webster mouse assessed as mouse survival rate at 0.4 mg/kg administered once daily via oral gavage for 4 consecutive days beginning 1 hr after infection measured on day 4 post infection relative to control; assay type: functional; in short: as §1
[7] = tested on: Plasmodium berghei; assay: Antimalarial activity against Plasmodium berghei infected in Swiss Webster mouse assessed as mouse survival rate at 100 mg/kg administered once daily via oral gavage for 4 consecutive days beginning 1 hr after infection measured on day 5 post infection relative to control; assay type: functional; in short: as §1
[8] = tested on: Plasmodium berghei; assay: Antimalarial activity against Plasmodium berghei infected in Swiss Webster mouse assessed as mouse survival rate at 0.4 mg/kg administered once daily via oral gavage for 4 consecutive days beginning 1 hr after infection measured on day 5 post infection relative to control; assay type: functional; in short: as §1
[9] = tested on: Plasmodium berghei; assay: Antimalarial activity against Plasmodium berghei infected in Swiss Webster mouse assessed as mouse survival rate at 3.7 mg/kg administered once daily via oral gavage for 4 consecutive days beginning 1 hr after infection measured on day 6 post infection relative to control; assay type: functional; in short: as §2
[10] = tested on: Plasmodium berghei; assay: Antimalarial activity against Plasmodium berghei infected in Swiss Webster mouse assessed as mouse survival rate at 1.2 mg/kg administered once daily via oral gavage for 4 consecutive days beginning 1 hr after infection measured on day 6 post infection relative to control; assay type: functional; in short: as §1
[11] = tested on: Plasmodium berghei; assay: Antimalarial activity against Plasmodium berghei infected in Swiss Webster mouse assessed as mouse survival rate at 11 mg/kg administered once daily via oral gavage for 4 consecutive days beginning 1 hr after infection measured on day 7 post infection relative to control; assay type: functional; in short: as §2
[12] = tested on: Plasmodium berghei; assay: Antimalarial activity against Plasmodium berghei infected in Swiss Webster mouse assessed as mouse survival rate at 3.7 mg/kg administered once daily via oral gavage for 4 consecutive days beginning 1 hr after infection measured on day 7 post infection relative to control; assay type: functional; in short: as §2
[13] = tested on: Plasmodium berghei; assay: Antimalarial activity against Plasmodium berghei infected in Swiss Webster mouse assessed as mouse survival rate at 1.2 mg/kg administered once daily via oral gavage for 4 consecutive days beginning 1 hr after infection measured on day 7 post infection relative to control; assay type: functional; in short: as §1
[14] = tested on: Plasmodium berghei; assay: Antimalarial activity against Plasmodium berghei infected in Swiss Webster mouse assessed as mouse survival rate at 0.4 mg/kg administered once daily via oral gavage for 4 consecutive days beginning 1 hr after infection measured on day 7 post infection relative to control; assay type: functional; in short: as §1
[15] = tested on: Plasmodium berghei; assay: Antimalarial activity against Plasmodium berghei infected in Swiss Webster mouse assessed as mouse survival rate at 33 mg/kg administered once daily via oral gavage for 4 consecutive days beginning 1 hr after infection measured on day 8 post infection relative to control; assay type: functional; in short: as §2
[16] = tested on: Plasmodium berghei; assay: Antimalarial activity against Plasmodium berghei infected in Swiss Webster mouse assessed as mouse survival rate at 33 mg/kg administered once daily via oral gavage for 4 consecutive days beginning 1 hr after infection measured on day 9 post infection relative to control; assay type: functional; in short: as §2
[17] = tested on: Plasmodium berghei; assay: Antimalarial activity against Plasmodium berghei infected in Swiss Webster mouse assessed as mouse survival rate at 100 mg/kg administered once daily via oral gavage for 4 consecutive days beginning 1 hr after infection measured on day 10 post infection relative to control; assay type: functional; in short: as §1
[18] = tested on: Plasmodium berghei; assay: Antimalarial activity against Plasmodium berghei infected in Swiss Webster mouse assessed as mouse survival rate at 33 mg/kg administered once daily via oral gavage for 4 consecutive days beginning 1 hr after infection measured on day 11 post infection relative to control; assay type: functional; in short: as §2
[19] = Metabolic stability in human hepatocytes at 22 uM after 44 hrs; assay type: ADME, cell-based, Hepatocyte
[20] = tested on: Plasmodium berghei; assay: Antimalarial activity against Plasmodium berghei infected in Swiss Webster mouse assessed as mouse survival rate at 0.1 mg/kg administered once daily via oral gavage for 4 consecutive days beginning 1 hr after infection measured on day 5 post infection relative to control; assay type: functional; in short: as §1
[21] = tested on: Plasmodium berghei; assay: Antimalarial activity against Plasmodium berghei infected in Swiss Webster mouse assessed as mouse survival rate at 33 mg/kg administered once daily via oral gavage for 4 consecutive days beginning 1 hr after infection measured on day 12 post infection relative to control; assay type: functional; in short: as §2
[22] = tested on: Plasmodium berghei; assay: Antimalarial activity against Plasmodium berghei infected in Swiss Webster mouse assessed as mouse survival rate at 33 mg/kg administered once daily via oral gavage for 4 consecutive days beginning 1 hr after infection measured on day 13 post infection relative to control; assay type: functional; in short: as §2
[23] = tested on: Plasmodium berghei; assay: Antimalarial activity against Plasmodium berghei infected in Swiss Webster mouse assessed as mouse survival rate at 100 mg/kg administered once daily via oral gavage for 4 consecutive days beginning 1 hr after infection measured on day 14 post infection relative to control; assay type: functional; in short: as §1
[24] = tested on: Plasmodium berghei; assay: Antimalarial activity against Plasmodium berghei infected in Swiss Webster mouse assessed as mouse survival rate at 33 mg/kg administered once daily via oral gavage for 4 consecutive days beginning 1 hr after infection measured on day 14 post infection relative to control; assay type: functional; in short: as §2
[25] = tested on: Plasmodium berghei; assay: Antimalarial activity against Plasmodium berghei infected in Swiss Webster mouse assessed as mouse survival rate at 200 mg/kg administered once daily via oral gavage for 4 consecutive days beginning 1 hr after infection measured on day 5 post infection relative to control; assay type: functional; in short: as §2
[26] = tested on: Plasmodium berghei; assay: Antimalarial activity against Plasmodium berghei infected in Swiss Webster mouse assessed as mouse survival rate at 11 mg/kg administered once daily via oral gavage for 4 consecutive days beginning 1 hr after infection measured on day 9 post infection relative to control; assay type: functional; in short: as §2
[27] = tested on: Plasmodium berghei; assay: Antimalarial activity against Plasmodium berghei infected in Swiss Webster mouse assessed as mouse survival rate at 100 mg/kg administered once daily via oral gavage for 4 consecutive days beginning 1 hr after infection measured on day 15 post infection relative to control; assay type: functional; in short: as §1

| SMILES | pIC50 [1] | survival at 100 mg/kg [4] [%] | survival at 3.7 mg/kg [5] [%] | survival at 0.4 mg/kg [6] [%] | survival at 100 mg/kg [7] [%] | survival at 0.4 mg/kg [8] [%] | survival at 3.7 mg/kg [9] [%] | survival at 1.2 mg/kg [10] [%] | survival at 11 mg/kg [11] [%] | survival at 3.7 mg/kg [12] [%] | survival at 1.2 mg/kg [13] [%] | survival at 0.4 mg/kg [14] [%] | survival at 33 mg/kg [15] [%] | survival at 33 mg/kg [16] [%] | survival at 100 mg/kg [17] [%] | survival at 33 mg/kg [18] [%] | Stability [19] | survival at 0.1 mg/kg [20] [%] | survival at 33 mg/kg [21] [%] | survival at 100 mg/kg [23] [%] | further results |
| --- | --- | --- | --- | --- | --- | --- | --- | --- | --- | --- | --- | --- | --- | --- | --- | --- | --- | --- | --- | --- | --- |
| Cc1c(Oc2cnc(C(=O)N[C@@H](CO)CC(F)(F)F)cn2)ccc2c1B(O)OC2 | 6.83 | 100 | 100 | 100 | 100 | 100 | 100 | 100 | 0 | 0 | 0 | 0 | 100 | 100 | 100 | 0 |  |  |  |  | half-life [2]: 3 h; AUC(0-inf) [3]: 21000 ng·h/mL |
| Cc1c(Oc2cnc(C(=O)N3CC(O)(C4CC4)C3)cn2)ccc2c1B(O)OC2 | 6.87 | 100 | 100 | 100 | 100 | 100 | 100 | 100 | 0 | 0 | 0 | 0 | 100 | 100 | 100 | 40 | Stable | 100 | 40 | 0 | survival at 33 mg/kg [22]: 40%; survival at 33 mg/kg [24]: 0% |
| CCCC1(O)CN(C(=O)c2cnc(Oc3ccc4c(c3C)B(O)OC4)cn2)C1 | 7.27 | 100 | 100 | 100 | 100 | 100 | 100 | 100 | 80 | 0 | 0 | 0 | 100 | 100 | 100 | 100 | Stable | 100 | 100 | 80 | survival at 200 mg/kg [25]: 100%; survival at 11 mg/kg [26]: 0%; survival at 33 mg/kg [22]: 100%; survival at 33 mg/kg [24]: 0%; survival at 100 mg/kg [27]: 80% |
| CCC[C@H](CO)NC(=O)c1cnc(Oc2ccc3c(c2C)B(O)OC3)cn1 | 6.70 | 100 | 100 |  | 100 |  | 100 | 100 | 0 | 0 | 0 |  | 100 | 0 | 100 |  |  |  |  | 0 | half-life [2]: 4.5 h; AUC(0-inf) [3]: 20500 ng·h/mL; survival at 200 mg/kg [25]: 100% |
| Cc1c(Oc2cnc(C(=O)NCCO)cn2)ccc2c1B(O)OC2 | 5.97 | 100 | 100 |  | 100 |  | 100 | 100 | 0 | 0 | 0 |  |  |  | 0 |  |  |  |  |  | half-life [2]: 3 h; AUC(0-inf) [3]: 31400 ng·h/mL; survival at 200 mg/kg [25]: 100% |
| Cc1c(Oc2cnc(C(=O)N3CC(O)(C(F)(F)F)C3)cn2)ccc2c1B(O)OC2 | 8.10 | 100 | 100 | 100 | 100 | 100 | 100 |  | 100 | 0 |  | 0 | 100 | 100 | 100 | 50 | Stable | 100 | 50 | 100 | survival at 33 mg/kg [22]: 50%; survival at 33 mg/kg [24]: 0%; survival at 100 mg/kg [27]: 100% |
| CCC1(O)CN(C(=O)c2cnc(Oc3ccc4c(c3C)B(O)OC4)cn2)C1 | 7.26 | 100 | 100 | 100 | 100 | 100 | 100 | 100 | 40 | 0 | 0 | 0 | 100 | 80 | 100 | 20 | Stable | 100 | 20 | 0 | survival at 200 mg/kg [25]: 100%; survival at 33 mg/kg [22]: 20%; survival at 33 mg/kg [24]: 0% |
| Cc1c(Oc2cnc(C(=O)N3CC(O)(C(C)C)C3)cn2)ccc2c1B(O)OC2 | 7.24 | 100 | 100 | 100 | 100 | 100 | 100 |  | 60 | 0 |  | 0 | 100 | 100 | 100 | 100 | Stable | 100 | 100 | 100 | survival at 200 mg/kg [25]: 100%; survival at 11 mg/kg [26]: 60%; survival at 33 mg/kg [22]: 100%; survival at 33 mg/kg [24]: 0%; survival at 100 mg/kg [27]: 100% |
| Cc1c(Oc2cnc(C(=O)NC(C)CO)cn2)ccc2c1B(O)OC2 (centres undefined) | 6.00 | 100 |  |  | 100 |  |  |  | 40 |  |  |  | 0 |  | 40 |  |  |  |  |  | half-life [2]: 2.7 h; AUC(0-inf) [3]: 39000 ng·h/mL |
